Source: ChEMBL document CHEMBL3392958, “Evaluation of two novel antioxidants with differential effects on curcumin-induced apoptosis in C2 skeletal myoblasts; involvement of JNKs” (Bioorg Med Chem, 2015)
pIC50: −log10 of the molar value. The source made the active and inactive calls. The calls are words filed in the database; no cut-off is given here.

Tests used:
[1] = Antioxidant activity assessed as DPPH free radical scavenging activity after 30 mins by spectrophotometry; assay type: physicochemical
Procedure, shortened: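 DPPH radical (final 400 µM, in ethanol) mixed with test compound at 25–400 µM at room temperature; absorbance at 517 nm recorded at intervals over 90 min; % reducing capacity taken at 30 min, IC50 from this; means ± sem of at least two independent experiments.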

C2 [2] = test: Inhibition of curcumin-induced JNK in mouse C2 cells assessed as reduction in c-Jun phosphorylation at 15 uM pre-incubated for 30 mins before curcumin exposure for 4 hrs by Western blotting method; assay type: cell-based
Procedure, shortened: (§1)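 After 30 min pre-incubation with compound and 4 h 50 µM curcumin, nuclear extracts prepared by subcellular fractionation (25 µg) immunoblotted for phospho-c-Jun, with total c-Jun as loading control; densitometry, means ± sem of ≥3 experiments, one-way ANOVA/Bonferroni.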

C2 [3] = test: Inhibition of curcumin-induced ERK phosphorylation in mouse C2 cells at 15 uM pre-incubated for 30 mins before curcumin exposure for 15 mins by SDS-PAGE and immunoblotting method; assay type: cell-based
Procedure, shortened: (§2)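 Cells pre-treated 30 min with compound, then 50 µM curcumin for 15 min; whole-cell extracts (buffer G, 30 µg) immunoblotted for phospho-ERKs, actin loading control, ECL and densitometry; means ± sem of ≥3 experiments, one-way ANOVA/Bonferroni.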

C2 [4] = test: Inhibition of curcumin-induced JNK phosphorylation in mouse C2 cells at 15 uM pre-incubated for 30 mins before curcumin exposure for 2 hrs by SDS-PAGE and immunoblotting method
[5] = Cytotoxic activity against mouse C2 cells assessed as cell viability at 15 uM after 24 hrs by MTT assay (reference value: 100%); assay type: cell-based; conditions: read-out: Activity
Procedure, shortened: (§3)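 Serum-deprived C2 myoblasts (≥3 h, 70% confluence) incubated with compound alone (DMSO vehicle) for 24 h; MTT read at 540 nm after lysis in 0.1 M HCl/isopropanol, expressed as % of untreated control; means ± sem of ≥3 independent experiments.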

[6] = Cytoprotective activity against curcumin-induced cytotoxicity in mouse C2 cells assessed as cell viability at 15 uM after 24 hrs by MTT assay (reference value: 83.8 +/- 0.4%); assay type: functional; conditions: C2, 24 h, read-out: Activity
[7] = Cytoprotective activity against H2O2-induced cytotoxicity in mouse C2 cells assessed as cell viability at 15 uM after 24 hrs by MTT assay (reference value: 83.1 +/- 3.5%); assay type: functional; conditions: C2, 24 h, read-out: Activity
[8] = Effect on PARP protein level in mouse C2 cells at 30 uM incubated for 30 mins by SDS-PAGE and immunoblotting method; assay type: cell-based; conditions: c2, 0.5 h
[9] = Cytotoxic activity against mouse C2 cells assessed as cell viability at 30 uM after 24 hrs by MTT assay (reference value: 100%); assay type: cell-based; conditions: read-out: Activity; procedure, shortened: as §3
C2 [10] = test: Inhibition of H2O2-induced ERK phosphorylation in mouse C2 cells at 30 uM pre-incubated for 30 mins before H2O2 exposure for 15 mins by SDS-PAGE and immunoblotting method; assay type: cell-based
Procedure, shortened: (§4)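 C2 myoblasts pre-incubated 30 min with compound, then 1 mM H2O2 for 15 min. Lysates in buffer G (30 µg) run on SDS–PAGE and immunoblotted for phospho-ERKs or phospho-JNKs, actin as loading control; ECL, densitometry; means ± sem, ≥3 experiments; one-way ANOVA with Bonferroni post-test.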

[11] = Cytoprotective activity against curcumin-induced cytotoxicity in mouse C2 cells assessed as cell viability at 30 uM after 24 hrs by MTT assay (reference value: 83.8 +/- 0.4%); assay type: functional; conditions: C2, 24 h, read-out: Activity
C2 [12] = test: Inhibition of curcumin-induced JNK in mouse C2 cells assessed as reduction in c-Jun phosphorylation at 30 uM pre-incubated for 30 mins before curcumin exposure for 4 hrs by Western blotting method; assay type: cell-based; procedure, shortened: as §1
C2 [13] = test: Inhibition of curcumin-induced apoptosis in mouse C2 cells assessed as reduction in PARP cleavage at 30 uM pre-incubated for 30 mins before curcumin exposure for 4 hrs by SDS-PAGE and immunoblotting method; assay type: functional, cell-based
Procedure, shortened: (§5)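 C2 cells pre-incubated 30 min with compound, then 50 µM curcumin for 4 h; buffer G lysates (30 µg) immunoblotted with antibody detecting full-length PARP and the 89 kDa fragment, actin loading control; densitometry, means ± sem of ≥3 experiments, one-way ANOVA with Bonferroni.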

[14] = Cytoprotective activity against H2O2-induced cytotoxicity in mouse C2 cells assessed as cell viability at 30 uM after 24 hrs by MTT assay (reference value: 83.1 +/- 3.5%); assay type: functional; conditions: C2, 24 h, read-out: Activity
C2 [15] = test: Inhibition of curcumin-induced JNK phosphorylation in mouse C2 cells at 30 uM pre-incubated for 30 mins before curcumin exposure for 2 hrs by SDS-PAGE and immunoblotting method
C2 [16] = test: Inhibition of curcumin-induced ERK phosphorylation in mouse C2 cells at 30 uM pre-incubated for 30 mins before curcumin exposure for 15 mins by SDS-PAGE and immunoblotting method; assay type: cell-based; procedure, shortened: as §2
[17] = Cytoprotective activity against H2O2-induced cytotoxicity in mouse C2 cells assessed as cell viability at 1 uM after 24 hrs by MTT assay (reference value: 83.1 +/- 3.5%); assay type: functional; conditions: C2, 24 h, read-out: Activity
[18] = Cytoprotective activity against H2O2-induced cytotoxicity in mouse C2 cells assessed as cell viability at 50 uM after 24 hrs by MTT assay (reference value: 83.1 +/- 3.5%); assay type: functional; conditions: C2, 24 h, read-out: Activity
C2 [19] = test: Inhibition of H2O2-induced JNK phosphorylation in mouse C2 cells at 30 uM pre-incubated for 30 mins before H2O2 exposure for 15 mins by SDS-PAGE and immunoblotting method; assay type: cell-based; procedure, shortened: as §4
C2 [20] = test: Inhibition of H2O2-induced JNK phosphorylation in mouse C2 cells at 15 uM pre-incubated for 30 mins before H2O2 exposure for 15 mins by SDS-PAGE and immunoblotting method; assay type: cell-based; procedure, shortened: as §4
C2 [21] = test: Inhibition of H2O2-induced ERK phosphorylation in mouse C2 cells at 15 uM pre-incubated for 30 mins before H2O2 exposure for 15 mins by SDS-PAGE and immunoblotting method; assay type: cell-based; procedure, shortened: as §4
[22] = Cytotoxic activity against mouse C2 cells assessed as cell viability at 50 uM after 24 hrs by MTT assay (reference value: 100%); assay type: cell-based; conditions: read-out: Activity; procedure, shortened: as §3
C2 [23] = test: Inhibition of curcumin-induced apoptosis in mouse C2 cells assessed as reduction in PARP cleavage at 15 uM pre-incubated for 30 mins before curcumin exposure for 4 hrs by SDS-PAGE and immunoblotting method; assay type: functional, cell-based; procedure, shortened: as §5
[24] = Effect on PARP protein level in mouse C2 cells at 15 uM incubated for 30 mins by SDS-PAGE and immunoblotting method; assay type: cell-based; conditions: c2, 0.5 h
C2 [25] = test: Inhibition of curcumin-induced apoptosis in mouse C2 cells assessed as reduction in PARP cleavage at 2.5 uM pre-incubated for 30 mins before curcumin exposure for 4 hrs by SDS-PAGE and immunoblotting method; assay type: functional, cell-based; procedure, shortened: as §5
[26] = Effect on PARP protein level in mouse C2 cells at 2.5 uM incubated for 30 mins by SDS-PAGE and immunoblotting method; assay type: cell-based; conditions: c2, 0.5 h

| pIC50 [1] | Compound | inhibition (C2 [2]) | inhibition (C2 [3]) | inhibition (C2 [4]) | viability at 24 h, 15 µM [5] | viability at 15 µM [6] | viability at 15 µM [7] | viability at 30 µM [14] | viability at 1 µM [17] | viability at 50 µM [18] | inhibition (C2 [20]) | inhibition (C2 [21]) | further results |
| --- | --- | --- | --- | --- | --- | --- | --- | --- | --- | --- | --- | --- | --- |
| 4.02 | Oc1ccc(/C=C/c2cc(O)cc(O)c2)cc1 [RESVERATROL] | – | – | – | – | – | – | – | – | – | – | – | – |
| – | COc1ccc2[nH]cc(CCNC(C)=O)c2c1 [MELATONIN] | 57% | 53% | 50% | 96.9% | 98.5% | 92.5% | – | – | – | – | – | – |
| 3.57 | CN1CC(O)(c2ccc(-c3ccccc3)cc2)Sc2ccccc21 (centres undefined) | – | – | – | – | – | 87.1% | 99.1% | 81.6% | 97.6% | – | – | Activity [8]: Non-toxic; viability at 24 h, 30 µM [9]: 99.5%; inhibition (C2 [10]): 55%; viability at 30 µM [11]: 99.1%; inhibition (C2 [12]): 40%; inhibition (C2 [13]): Active; inhibition (C2 [15]): 50%; inhibition (C2 [16]): 53%; inhibition (C2 [19]): 81% |
| – | COc1cc(/C=C/C(=O)CC(=O)/C=C/c2ccc(O)c(OC)c2)ccc1O [CURCUMIN] | – | – | – | – | – | 90.2% | 93.1% | 85.5% | 53.6% | 81% | 55% | viability at 24 h, 50 µM [22]: 83.8% |
| 3.92 | CN1CC(O)(c2ccc(-c3ccccc3)cc2)Oc2ccccc21 (centres undefined) | inactive | 79% | inactive | 98.1% | 53.6% | 97.1% | 76.2% | 84.6% | 71.6% | 81% | 55% | inhibition (C2 [23]): inactive; Activity [24]: Non-toxic |
| – | N#C/C(=C1/Nc2ccccc2S1)c1ccnc(NCCc2cccnc2)n1 | – | – | – | – | – | – | – | – | – | – | – | inhibition (C2 [25]): Active; Activity [26]: Non-toxic |
